System: CAKI-1
Assay: inhibitory activity against renal tumor […] cell line.
Format: functional
Details: Homo sapiens
Procedure, shortened: (§1)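 Tested in the NCI human cell line panel. GI50 = drug concentration (nM) giving growth inhibition to 50% of controls; values below 10 nM were taken as 10 nM in calculations.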

| SMILES | GI50 |
| --- | --- |
| CN(CCCNC(=O)c1cccc2cc3cccc(C(F)(F)F)c3nc12)CCCNC(=O)c1cccc2cc3cccc(C(F)(F)F)c3nc12 | 600 nM |
| CN(CCCNC(=O)c1cccc2cc3cccc(Cl)c3nc12)CCCNC(=O)c1cccc2cc3cccc(Cl)c3nc12 | 95.9 nM |
| Cc1cccc2nc3c(C(=O)NCCCN(C)CCCNC(=O)c4cccc5cc6c(C)cccc6nc45)cccc3cc12 | 58 nM |
| CN(CCCNC(=O)c1cccc2cc3ccc(Cl)cc3nc12)CCCNC(=O)c1cccc2cc3ccc(Cl)cc3nc12 | < 10 nM |
| CN(CCCNC(=O)c1cccc2cc3cccc(F)c3nc12)CCCNC(=O)c1cccc2cc3cccc(F)c3nc12 | 34 nM |
| CN(CCCNC(=O)c1cccc2cc3ccccc3nc12)CCCNC(=O)c1cccc2cc3ccccc3nc12 | 14 nM |

System: HCT-116
Assay: inhibitory activity against colon HCT116 cell line.
Format: functional
Details: Homo sapiens
Procedure, shortened: as §1

| GI50 | SMILES |
| --- | --- |
| 32 nM | CN(CCCNC(=O)c1cccc2cc3cccc(C(F)(F)F)c3nc12)CCCNC(=O)c1cccc2cc3cccc(C(F)(F)F)c3nc12 |
| 14 nM | CN(CCCNC(=O)c1cccc2cc3cccc(Cl)c3nc12)CCCNC(=O)c1cccc2cc3cccc(Cl)c3nc12 |
| 13 nM | Cc1cccc2nc3c(C(=O)NCCCN(C)CCCNC(=O)c4cccc5cc6c(C)cccc6nc45)cccc3cc12 |
| < 10 nM | CN(CCCNC(=O)c1cccc2cc3ccc(Cl)cc3nc12)CCCNC(=O)c1cccc2cc3ccc(Cl)cc3nc12 |
| < 10 nM | CN(CCCNC(=O)c1cccc2cc3cccc(F)c3nc12)CCCNC(=O)c1cccc2cc3cccc(F)c3nc12 |
| < 10 nM | CN(CCCNC(=O)c1cccc2cc3ccccc3nc12)CCCNC(=O)c1cccc2cc3ccccc3nc12 |

System: HT-29
Assay: inhibitory activity against colon HT-29 cell line.
Format: functional
Details: Homo sapiens
Procedure, shortened: as §1

| GI50 | SMILES |
| --- | --- |
| 33 nM | CN(CCCNC(=O)c1cccc2cc3cccc(C(F)(F)F)c3nc12)CCCNC(=O)c1cccc2cc3cccc(C(F)(F)F)c3nc12 |
| 31 nM | CN(CCCNC(=O)c1cccc2cc3cccc(Cl)c3nc12)CCCNC(=O)c1cccc2cc3cccc(Cl)c3nc12 |
| 60 nM | Cc1cccc2nc3c(C(=O)NCCCN(C)CCCNC(=O)c4cccc5cc6c(C)cccc6nc45)cccc3cc12 |
| < 10 nM | CN(CCCNC(=O)c1cccc2cc3ccc(Cl)cc3nc12)CCCNC(=O)c1cccc2cc3ccc(Cl)cc3nc12 |
| < 10 nM | CN(CCCNC(=O)c1cccc2cc3cccc(F)c3nc12)CCCNC(=O)c1cccc2cc3cccc(F)c3nc12 |
| < 10 nM | CN(CCCNC(=O)c1cccc2cc3ccccc3nc12)CCCNC(=O)c1cccc2cc3ccccc3nc12 |

System: Jurkat
Assay: Concentration required to inhibit 50% growth of human Jurkat cells
Format: functional, cell-based
Details: not given
Procedure, shortened: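 Jurkat leukemia (JLC) cells seeded at 3.75 × 10^3 cells/well and exposed to drug for 4 days; growth measured by sulforhodamine assay. IC50 = drug concentration (nM) reducing cell number to 50% of control cultures. Independent assays in duplicate, coefficients of variation ca. 25%.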

| IC50 | SMILES |
| --- | --- |
| 115 nM | CN(CCCNC(=O)c1cccc2cc3cccc(C(F)(F)F)c3nc12)CCCNC(=O)c1cccc2cc3cccc(C(F)(F)F)c3nc12 |
| 33 nM | CN(CCCNC(=O)c1cccc2cc3cccc(Cl)c3nc12)CCCNC(=O)c1cccc2cc3cccc(Cl)c3nc12 |
| 71 nM | Cc1cccc2nc3c(C(=O)NCCCN(C)CCCNC(=O)c4cccc5cc6c(C)cccc6nc45)cccc3cc12 |
| 51 nM | CN(CCCNC(=O)c1cccc2cc3ccc(Cl)cc3nc12)CCCNC(=O)c1cccc2cc3ccc(Cl)cc3nc12 |
| 49 nM | CN(CCCNC(=O)c1cccc2cc3cccc(F)c3nc12)CCCNC(=O)c1cccc2cc3cccc(F)c3nc12 |
| 110 nM | CN(CCCNC(=O)c1cccc2cc3ccccc3nc12)CCCNC(=O)c1cccc2cc3ccccc3nc12 |

System: MCF7
Assay: inhibitory activity against multi drug resistant MCF cell line.
Format: functional
Details: Homo sapiens, in the assay text read “MCF7 cell line” for “multi drug resistant MCF cell line”
Procedure, shortened: as §1

| GI50 | SMILES |
| --- | --- |
| 79 nM | CN(CCCNC(=O)c1cccc2cc3cccc(C(F)(F)F)c3nc12)CCCNC(=O)c1cccc2cc3cccc(C(F)(F)F)c3nc12 |
| 167 nM | CN(CCCNC(=O)c1cccc2cc3cccc(Cl)c3nc12)CCCNC(=O)c1cccc2cc3cccc(Cl)c3nc12 |
| 174 nM | Cc1cccc2nc3c(C(=O)NCCCN(C)CCCNC(=O)c4cccc5cc6c(C)cccc6nc45)cccc3cc12 |
| 13 nM | CN(CCCNC(=O)c1cccc2cc3ccc(Cl)cc3nc12)CCCNC(=O)c1cccc2cc3ccc(Cl)cc3nc12 |
| < 10 nM | CN(CCCNC(=O)c1cccc2cc3cccc(F)c3nc12)CCCNC(=O)c1cccc2cc3cccc(F)c3nc12 |
| 24 nM | CN(CCCNC(=O)c1cccc2cc3ccccc3nc12)CCCNC(=O)c1cccc2cc3ccccc3nc12 |

System: Lewis lung carcinoma cell line
Assay: Inhibitory activity of tested against Murine Lewis lung carcinoma
Format: functional, cell-based
Details: Mus musculus
Procedure, shortened: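 Lewis lung carcinoma (LLTC) cells at 10^3 cells/well, 4-day continuous drug exposure, growth read by sulforhodamine assay. IC50 (nM) = concentration giving 50% of control cell number. Duplicate independent assays, CV ca. 25%.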

| IC50 | SMILES |
| --- | --- |
| 39 nM | CN(CCCNC(=O)c1cccc2cc3cccc(C(F)(F)F)c3nc12)CCCNC(=O)c1cccc2cc3cccc(C(F)(F)F)c3nc12 |
| 8 nM | CN(CCCNC(=O)c1cccc2cc3cccc(Cl)c3nc12)CCCNC(=O)c1cccc2cc3cccc(Cl)c3nc12 |
| 16 nM | Cc1cccc2nc3c(C(=O)NCCCN(C)CCCNC(=O)c4cccc5cc6c(C)cccc6nc45)cccc3cc12 |
| 13 nM | CN(CCCNC(=O)c1cccc2cc3ccc(Cl)cc3nc12)CCCNC(=O)c1cccc2cc3ccc(Cl)cc3nc12 |
| 35 nM | CN(CCCNC(=O)c1cccc2cc3cccc(F)c3nc12)CCCNC(=O)c1cccc2cc3cccc(F)c3nc12 |
| 30 nM | CN(CCCNC(=O)c1cccc2cc3ccccc3nc12)CCCNC(=O)c1cccc2cc3ccccc3nc12 |

System: NCI/ADR-RES
Assay: inhibitory activity against multi drug resistant NCI/ADR cell line.
Format: functional
Details: Homo sapiens
Procedure, shortened: as §1

| SMILES | GI50 |
| --- | --- |
| CN(CCCNC(=O)c1cccc2cc3cccc(C(F)(F)F)c3nc12)CCCNC(=O)c1cccc2cc3cccc(C(F)(F)F)c3nc12 | 1290 nM |
| CN(CCCNC(=O)c1cccc2cc3cccc(Cl)c3nc12)CCCNC(=O)c1cccc2cc3cccc(Cl)c3nc12 | 1200 nM |
| Cc1cccc2nc3c(C(=O)NCCCN(C)CCCNC(=O)c4cccc5cc6c(C)cccc6nc45)cccc3cc12 | 1040 nM |
| CN(CCCNC(=O)c1cccc2cc3ccc(Cl)cc3nc12)CCCNC(=O)c1cccc2cc3ccc(Cl)cc3nc12 | 274 nM |
| CN(CCCNC(=O)c1cccc2cc3cccc(F)c3nc12)CCCNC(=O)c1cccc2cc3cccc(F)c3nc12 | 93 nM |
| CN(CCCNC(=O)c1cccc2cc3ccccc3nc12)CCCNC(=O)c1cccc2cc3ccccc3nc12 | 408 nM |

System: P388
Assay: Inhibitory activity against Murine […]
Format: functional, cell-based
Details: Mus musculus
Procedure, shortened: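 Murine P388 leukemia cells seeded at 4.5 × 10^3 cells/well, cultured 3 days with drug; growth measured by [3H]TdR uptake. IC50 = drug concentration (nM) reducing cell number to 50% of controls. Independent assays in duplicate, CV ca. 25%.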

| IC50 | SMILES |
| --- | --- |
| 240 nM | CN(CCCNC(=O)c1cccc2cc3cccc(C(F)(F)F)c3nc12)CCCNC(=O)c1cccc2cc3cccc(C(F)(F)F)c3nc12 |
| 46 nM | CN(CCCNC(=O)c1cccc2cc3cccc(Cl)c3nc12)CCCNC(=O)c1cccc2cc3cccc(Cl)c3nc12 |
| 180 nM | Cc1cccc2nc3c(C(=O)NCCCN(C)CCCNC(=O)c4cccc5cc6c(C)cccc6nc45)cccc3cc12 |
| 66 nM | CN(CCCNC(=O)c1cccc2cc3ccc(Cl)cc3nc12)CCCNC(=O)c1cccc2cc3ccc(Cl)cc3nc12 |
| 16 nM | CN(CCCNC(=O)c1cccc2cc3cccc(F)c3nc12)CCCNC(=O)c1cccc2cc3cccc(F)c3nc12 |
| 130 nM | CN(CCCNC(=O)c1cccc2cc3ccccc3nc12)CCCNC(=O)c1cccc2cc3ccccc3nc12 |

System: SK-OV-3
Assay: inhibitory activity against ovarian carcinoma SKOV3 cell line.
Format: functional
Details: Homo sapiens
Procedure, shortened: as §1

| GI50 | SMILES |
| --- | --- |
| 1260 nM | CN(CCCNC(=O)c1cccc2cc3cccc(C(F)(F)F)c3nc12)CCCNC(=O)c1cccc2cc3cccc(C(F)(F)F)c3nc12 |
| 12000 nM | CN(CCCNC(=O)c1cccc2cc3cccc(Cl)c3nc12)CCCNC(=O)c1cccc2cc3cccc(Cl)c3nc12 |
| 594 nM | Cc1cccc2nc3c(C(=O)NCCCN(C)CCCNC(=O)c4cccc5cc6c(C)cccc6nc45)cccc3cc12 |
| 11000 nM | CN(CCCNC(=O)c1cccc2cc3ccc(Cl)cc3nc12)CCCNC(=O)c1cccc2cc3ccc(Cl)cc3nc12 |
| 845 nM | CN(CCCNC(=O)c1cccc2cc3cccc(F)c3nc12)CCCNC(=O)c1cccc2cc3cccc(F)c3nc12 |
| 8570 nM | CN(CCCNC(=O)c1cccc2cc3ccccc3nc12)CCCNC(=O)c1cccc2cc3ccccc3nc12 |

System: Jurkat
Assay: Ratio of inhibitory activity against amsacrine resistant jurkat cells to inhibitory activity against wild type human jurkat cells
Format: functional
Details: not given
Procedure, shortened: (§2)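 Wild-type Jurkat (JLC) and its amsacrine-resistant (JLA) or doxorubicin-resistant (JLD) sublines each seeded at 3.75 × 10^3 cells/well, 4 days with drug, sulforhodamine read-out. IC50 (nM) for 50% of control cell number; ratio = resistant-line IC50 divided by JLC IC50. Duplicate assays, CV ca. 25%.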

| SMILES | Ratio |
| --- | --- |
| CN(CCCNC(=O)c1cccc2cc3cccc(C(F)(F)F)c3nc12)CCCNC(=O)c1cccc2cc3cccc(C(F)(F)F)c3nc12 | 0.85 |
| CN(CCCNC(=O)c1cccc2cc3cccc(Cl)c3nc12)CCCNC(=O)c1cccc2cc3cccc(Cl)c3nc12 | 0.55 |
| Cc1cccc2nc3c(C(=O)NCCCN(C)CCCNC(=O)c4cccc5cc6c(C)cccc6nc45)cccc3cc12 | 0.7 |
| CN(CCCNC(=O)c1cccc2cc3ccc(Cl)cc3nc12)CCCNC(=O)c1cccc2cc3ccc(Cl)cc3nc12 | 0.5 |
| CN(CCCNC(=O)c1cccc2cc3cccc(F)c3nc12)CCCNC(=O)c1cccc2cc3cccc(F)c3nc12 | 0.6 |
| CN(CCCNC(=O)c1cccc2cc3ccccc3nc12)CCCNC(=O)c1cccc2cc3ccccc3nc12 | 0.7 |

System: Jurkat
Assay: Ratio of inhibitory activity against doxorubicin resistant jurkat cells to inhibitory activity against wild type human jurkat cells
Format: functional
Details: not given
Procedure, shortened: as §2

| SMILES | Ratio |
| --- | --- |
| CN(CCCNC(=O)c1cccc2cc3cccc(C(F)(F)F)c3nc12)CCCNC(=O)c1cccc2cc3cccc(C(F)(F)F)c3nc12 | 1.1 |
| CN(CCCNC(=O)c1cccc2cc3cccc(Cl)c3nc12)CCCNC(=O)c1cccc2cc3cccc(Cl)c3nc12 | 1 |
| Cc1cccc2nc3c(C(=O)NCCCN(C)CCCNC(=O)c4cccc5cc6c(C)cccc6nc45)cccc3cc12 | 1 |
| CN(CCCNC(=O)c1cccc2cc3ccc(Cl)cc3nc12)CCCNC(=O)c1cccc2cc3ccc(Cl)cc3nc12 | 0.9 |
| CN(CCCNC(=O)c1cccc2cc3cccc(F)c3nc12)CCCNC(=O)c1cccc2cc3cccc(F)c3nc12 | 0.9 |
| CN(CCCNC(=O)c1cccc2cc3ccccc3nc12)CCCNC(=O)c1cccc2cc3ccccc3nc12 | 0.8 |
